Legend:
MC-38 = assay: Antitumor activity against the subcutaneously implanted C38 colon tumor in mice.; format: functional, Mus musculus; design: concentration or dose not given beside the values
How it was run: (§1)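 Colon 38 fragments were implanted sc in BDF1 mice and grown to 4-8 mm diameter. Each mouse then got a single ip dose of the sodium salt in water, with light excluded. Doses rose in 1.5-fold steps up to 750 mg/kg or the maximum tolerated dose. Tumors were removed 24 h later, formalin-fixed, and sections were stained with hematoxylin/eosin. Necrosis was scored: ++ >90%, + 50-90%, − <50%. Groups of five mice, with 2-3 independent determinations per dose.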

Mus musculus [1] = assay: Minimum dose required when administered intraperitoneally in mice as the sodium salt in water in a single dose.; format: functional
How it was run: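 The minimum dose giving the cited necrosis level in sc colon 38 tumors (4-8 mm) in BDF1 mice. It was taken from a full dose profile at 1.5-fold intervals, given as a single ip dose of the sodium salt in water. The ceiling was 750 mg/kg or the maximum tolerated dose, defined as the highest dose causing no deaths in 24 h. Tumor histology was read at 24 h.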

Mus musculus [2] = assay: Compound was evaluated in vivo, for antitumor activity, against the subcutaneously implanted C38 colon tumor in mice; 50-90%
Mus musculus [3] = assay: Compound was evaluated in vivo, for antitumor activity, against the subcutaneously implanted C38 colon tumor in mice; 50-90%; format: functional; how it was run: as §1

SMILES: O=C(O)Cc1cccc2c(=O)c3ccc4c(c3oc12)CCC4
- Activity (MC-38): >90%
- minimum dose giving tumor necrosis (Mus musculus [1]): 45 mg/kg

SMILES: O=C(O)Cc1cccc2c(=O)c3cccc(Cl)c3oc12
- Activity (MC-38): 90%
- minimum dose giving tumor necrosis (Mus musculus [1]): 150 mg/kg

SMILES: O=C(O)Cc1cccc2c(=O)c3ccccc3oc12
- Activity (MC-38): >90%
- minimum dose giving tumor necrosis (Mus musculus [1]): 220 mg/kg

SMILES: Cc1c(Cl)ccc2c(=O)c3cccc(CC(=O)O)c3oc12
- Activity (MC-38): >90%
- minimum dose giving tumor necrosis (Mus musculus [1]): 30 mg/kg

SMILES: O=C(O)Cc1cccc2c(=O)c3ccc4ccccc4c3oc12
- Activity (MC-38): >90%
- minimum dose giving tumor necrosis (Mus musculus [1]): 65 mg/kg

SMILES: Cc1c(N(C)C)ccc2c(=O)c3cccc(CC(=O)O)c3oc12
- minimum dose giving tumor necrosis (Mus musculus [1]): 45 mg/kg

SMILES: O=C(O)Cc1cccc2c(=O)cc(-c3ccccc3)oc12 [MITOFLAXONE]
- Activity (MC-38): >90%
- minimum dose giving tumor necrosis (Mus musculus [1]): 330 mg/kg

SMILES: Cc1c(Br)ccc2c(=O)c3cccc(CC(=O)O)c3oc12
- Activity (MC-38): >90%
- minimum dose giving tumor necrosis (Mus musculus [1]): 45 mg/kg

SMILES: O=C(O)Cc1cccc2c(=O)c3ccc(Cl)c(Cl)c3oc12
- minimum dose giving tumor necrosis (Mus musculus [1]): 100 mg/kg
- Activity (Mus musculus [2]): 50%

SMILES: O=C(O)Cc1cccc2c(=O)c3cc4ccccc4cc3oc12
- Activity (Mus musculus [3]): 50%
- minimum dose giving tumor necrosis (Mus musculus [1]): 330 mg/kg

SMILES: Cc1cccc2c(=O)c3cccc(CC(=O)O)c3oc12
- Activity (MC-38): >90%
- minimum dose giving tumor necrosis (Mus musculus [1]): 30 mg/kg

SMILES: Cc1c(F)ccc2c(=O)c3cccc(CC(=O)O)c3oc12
- Activity (MC-38): >90%
- minimum dose giving tumor necrosis (Mus musculus [1]): 45 mg/kg

SMILES: Cc1ccc2c(=O)c3cccc(CC(=O)O)c3oc2c1Cl
- Activity (MC-38): >90%
- minimum dose giving tumor necrosis (Mus musculus [1]): 100 mg/kg

SMILES: Cc1ccc2c(=O)c3cccc(CC(=O)O)c3oc2c1C [VADIMEZAN]
- Activity (MC-38): >90%
- minimum dose giving tumor necrosis (Mus musculus [1]): 30 mg/kg

SMILES: Cc1ccc2c(=O)c3cccc(C)c3oc2c1CC(=O)O
- Activity (MC-38): >90%
- minimum dose giving tumor necrosis (Mus musculus [1]): 45 mg/kg

SMILES: Cc1cccc2c(=O)c3c(C)ccc(CC(=O)O)c3oc12
- Activity (MC-38): >90%
- minimum dose giving tumor necrosis (Mus musculus [1]): 65 mg/kg

SMILES: Cc1cc(CC(=O)O)c2oc3c(C)cccc3c(=O)c2c1
- Activity (MC-38): >90%
- minimum dose giving tumor necrosis (Mus musculus [1]): 220 mg/kg

SMILES: COc1ccc2c(=O)c3cccc(CC(=O)O)c3oc2c1C
- Activity (MC-38): >90%
- minimum dose giving tumor necrosis (Mus musculus [1]): 30 mg/kg

Reference: ChEMBL document CHEMBL1125725, “Potential antitumor agents. 61. Structure-activity relationships for in vivo colon 38 activity among disubstituted 9-oxo-9H-xanthene-4-acetic acids” (1991)
